# Tested on: HEK-293T
# Assay: Multiplex assay against HEK293T;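 for Population Tubulin-Different-Phenotype (%): share of the cells with healthy nuclei that show this phenotype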
# Type: toxicity, cell-based
# Conditions: human
# Summary of the method: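 Imaging took place on a CQ1 microscope at 37°C and 5% CO2 once compound had been added to live cells stained at seeding with Hoechst33342, BioTracker Green Microtubule Cytoskeleton Dye, MitoTracker Red and Annexin V Alexa Fluor 680. CellPathfinder machine-learning gating classed cells as Hoechst high-intensity objects or normal cells, classed normal cells as having healthy, pyknosed or fragmented nuclei, and classed pyknosed cells as mitotic or apoptotic. Tubulin, mitochondrial-mass and membrane-permeability phenotypes are per cents of the healthy-nucleus cells.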
# [1] = 12 h, 1 µM, compound concentration 1 uM, replicate 1
# [2] = 12 h, 1 µM, compound concentration 1 uM, replicate 2
# [3] = 12 h, 10 µM, compound concentration 10 uM, replicate 1
# [4] = 12 h, 10 µM, compound concentration 10 uM, replicate 2
# [5] = 24 h, 1 µM, compound concentration 1 uM, replicate 1
# [6] = 24 h, 1 µM, compound concentration 1 uM, replicate 2
# [7] = 24 h, 10 µM, compound concentration 10 uM, replicate 1
# [8] = 24 h, 10 µM, compound concentration 10 uM, replicate 2
# [9] = 48 h, 1 µM, compound concentration 1 uM, replicate 1
# [10] = 48 h, 1 µM, compound concentration 1 uM, replicate 2
# [11] = 48 h, 10 µM, compound concentration 10 uM, replicate 1
# [12] = 48 h, 10 µM, compound concentration 10 uM, replicate 2
smiles,measurement,setting,value
Nc1nc2c(c(N3CCNCC3)n1)CCC1=C2[C@@H]2CCCC[C@@H]2O1,Population Apoptotic (%),[1],34%
same,Population Fragmented Nuclei (%),[1],7%
same,Population Hoechst High Intensity Objects (%),[1],10%
same,Population Membrane Permeable-Phenotype (%),[1],3%
same,Population Mitochondria Different-Phenotype (%),[1],82%
same,Population Mitotic Cells (%),[1],65%
same,Population Normal (%),[1],89%
same,Population Pyknosed Nuclei (%),[1],50%
same,Population Tubulin-Different-Phenotype (%),[1],48%
same,Total Cell Count,[1],236
same,Population Apoptotic (%),[2],21%
same,Population Fragmented Nuclei (%),[2],4%
same,Population Healthy Nuclei (%),[2],41%
same,Population Hoechst High Intensity Objects (%),[2],4%
same,Population Membrane Permeable-Phenotype (%),[2],6%
same,Population Mitochondria Different-Phenotype (%),[2],33%
same,Population Mitotic Cells (%),[2],78%
same,Population Normal (%),[2],95%
same,Population Pyknosed Nuclei (%),[2],53%
same,Population Tubulin-Different-Phenotype (%),[2],25%
same,Total Cell Count,[2],217
same,Population Apoptotic (%),[3],76%
same,Population Fragmented Nuclei (%),[3],7%
same,Population Healthy Nuclei (%),[3],33%
same,Population Hoechst High Intensity Objects (%),[3],15%
same,Population Membrane Permeable-Phenotype (%),[3],4%
same,Population Mitochondria Different-Phenotype (%),[3],97%
same,Population Mitotic Cells (%),[3],23%
same,Population Normal (%),[3],84%
same,Population Pyknosed Nuclei (%),[3],59%
same,Population Tubulin-Different-Phenotype (%),[3],98%
same,Total Cell Count,[3],238
same,Population Apoptotic (%),[4],58%
same,Population Fragmented Nuclei (%),[4],5%
same,Population Healthy Nuclei (%),[4],32%
same,Population Hoechst High Intensity Objects (%),[4],7%
same,Population Membrane Permeable-Phenotype (%),[4],1%
same,Population Mitochondria Different-Phenotype (%),[4],88%
same,Population Mitotic Cells (%),[4],41%
same,Population Normal (%),[4],92%
same,Population Pyknosed Nuclei (%),[4],61%
same,Population Tubulin-Different-Phenotype (%),[4],95%
same,Total Cell Count,[4],200
same,Population Apoptotic (%),[5],49%
same,Population Fragmented Nuclei (%),[5],12%
same,Population Healthy Nuclei (%),[5],59%
same,Population Hoechst High Intensity Objects (%),[5],10%
same,Population Membrane Permeable-Phenotype (%),[5],1%
same,Population Mitochondria Different-Phenotype (%),[5],70%
same,Population Mitotic Cells (%),[5],50%
same,Population Normal (%),[5],89%
same,Population Pyknosed Nuclei (%),[5],28%
same,Population Tubulin-Different-Phenotype (%),[5],47%
same,Total Cell Count,[5],298
same,Population Apoptotic (%),[6],18%
same,Population Fragmented Nuclei (%),[6],8%
same,Population Hoechst High Intensity Objects (%),[6],3%
same,Population Membrane Permeable-Phenotype (%),[6],2%
same,Population Mitochondria Different-Phenotype (%),[6],29%
same,Population Mitotic Cells (%),[6],81%
same,Population Normal (%),[6],96%
same,Population Pyknosed Nuclei (%),[6],32%
same,Population Tubulin-Different-Phenotype (%),[6],29%
same,Total Cell Count,[6],264
same,Population Apoptotic (%),[7],80%
same,Population Fragmented Nuclei (%),[7],8%
same,Population Healthy Nuclei (%),[7],40%
same,Population Hoechst High Intensity Objects (%),[7],27%
same,Population Membrane Permeable-Phenotype (%),[7],0%
same,Population Mitotic Cells (%),[7],19%
same,Population Normal (%),[7],72%
same,Population Pyknosed Nuclei (%),[7],51%
same,Population Tubulin-Different-Phenotype (%),[7],95%
same,Total Cell Count,[7],241
same,Population Apoptotic (%),[8],81%
same,Population Fragmented Nuclei (%),[8],3%
same,Population Healthy Nuclei (%),[8],42%
same,Population Hoechst High Intensity Objects (%),[8],16%
same,Population Membrane Permeable-Phenotype (%),[8],2%
same,Population Mitochondria Different-Phenotype (%),[8],100%
same,Population Mitotic Cells (%),[8],18%
same,Population Normal (%),[8],83%
same,Population Pyknosed Nuclei (%),[8],54%
same,Population Tubulin-Different-Phenotype (%),[8],100%
same,Total Cell Count,[8],190
same,Population Apoptotic (%),[9],36%
same,Population Healthy Nuclei (%),[9],79%
same,Population Hoechst High Intensity Objects (%),[9],7%
same,Population Membrane Permeable-Phenotype (%),[9],1%
same,Population Mitochondria Different-Phenotype (%),[9],25%
same,Population Mitotic Cells (%),[9],63%
same,Population Normal (%),[9],92%
same,Population Pyknosed Nuclei (%),[9],11%
same,Population Tubulin-Different-Phenotype (%),[9],26%
same,Total Cell Count,[9],532
same,Population Apoptotic (%),[10],12%
same,Population Fragmented Nuclei (%),[10],8%
same,Population Healthy Nuclei (%),[10],76%
same,Population Hoechst High Intensity Objects (%),[10],4%
same,Population Membrane Permeable-Phenotype (%),[10],9%
same,Population Mitochondria Different-Phenotype (%),[10],12%
same,Population Mitotic Cells (%),[10],87%
same,Population Normal (%),[10],95%
same,Population Pyknosed Nuclei (%),[10],14%
same,Population Tubulin-Different-Phenotype (%),[10],35%
same,Total Cell Count,[10],420
same,Population Apoptotic (%),[11],66%
same,Population Fragmented Nuclei (%),[11],12%
same,Population Healthy Nuclei (%),[11],48%
same,Population Hoechst High Intensity Objects (%),[11],45%
same,Population Membrane Permeable-Phenotype (%),[11],1%
same,Population Mitochondria Different-Phenotype (%),[11],93%
same,Population Mitotic Cells (%),[11],33%
same,Population Normal (%),[11],54%
same,Population Pyknosed Nuclei (%),[11],39%
same,Population Tubulin-Different-Phenotype (%),[11],96%
same,Total Cell Count,[11],288
same,Population Apoptotic (%),[12],74%
same,Population Fragmented Nuclei (%),[12],7%
same,Population Healthy Nuclei (%),[12],54%
same,Population Hoechst High Intensity Objects (%),[12],37%
same,Population Membrane Permeable-Phenotype (%),[12],2%
same,Population Mitochondria Different-Phenotype (%),[12],90%
same,Population Mitotic Cells (%),[12],25%
same,Population Normal (%),[12],62%
same,Population Pyknosed Nuclei (%),[12],37%
same,Population Tubulin-Different-Phenotype (%),[12],91%
same,Total Cell Count,[12],217

# Reference: ChEMBL document CHEMBL4689842, “EUbOPEN Chemogenomics Library wave 1” (2021)
